These results are taken from ChEMBL document CHEMBL4725483, “Simultaneous Inhibition of SIRT2 Deacetylase and Defatty-Acylase Activities via a PROTAC Strategy” (ACS Med Chem Lett, 2020).

As a reminder, the pIC50 is the IC50 on a negative log10 scale, so that one unit is a factor of ten.

pIC50: −log10 of the molar value. Calls of active or inactive are those of the source. No cut-off for these calls is given here.

The target in assay [1] is T1, Protein cereblon/NAD-dependent protein deacetylase sirtuin-2 (Homo sapiens) (UniProt Q8IXJ6+Q96SW2). Description: Protac activity at CRBN/SIRT2 in human MDA-MB-468 cells assessed as SIRT2 degradation after 48 hrs by immunoblot analysis. In kind it is cell-based. In short, it runs like this: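 In MDA-MB-231 and MDA-MB-468 cells, SIRT2 was assessed by immunoblot after compound treatment.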

Assay [2] addresses T2, Protein cereblon/NAD-dependent protein deacetylase sirtuin-1 (Homo sapiens) (UniProt Q96EB6+Q96SW2). The experiment in a line: Protac activity at CRBN/SIRT1 in human HEK293T cells stably expressing flag-tagged K-Ras4a-G12V assessed as inhibition of SIRT2 defatty-acylation at 1 uM incubated for 48 hrs by immunoblot analysis. It counts as cell-based. The following applies: HEK-293T. In short, it runs like this:
(§1)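 HEK 293T cells stably overexpressing Flag-tagged K-Ras4a-G12V (confirmed by pan-Ras blot) were exposed to 1 μM compound for 48 h. SIRT1, SIRT2 and SIRT3 levels were then read by immunoblot.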
In general terms: Immunoblotting shows a protein as a band on a membrane.

Assay [3] addresses T3, Protein cereblon/NAD-dependent protein deacetylase sirtuin-3, mitochondrial (Homo sapiens) (UniProt Q9NTG7+Q96SW2). The experiment in a line: Protac activity at CRBN/SIRT3 in human BT549 cells assessed as SIRT3 degradation at 5 to 10 uM after 48 hrs by immunoblot analysis. The following applies: BT-549, dose microM 5-10, time 48.0 hrs. It counts as cell-based. The method in brief:
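MCF7 or BT-549 cells exposed to inhibitor at the indicated concentrations for 48 h; SIRT1, SIRT2 and SIRT3 levels read by immunoblot.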

Assay [4] deals with T1, Protein cereblon/NAD-dependent protein deacetylase sirtuin-2 (Homo sapiens). Description: Protac activity at CRBN/SIRT2 in human MCF7 cells assessed as SIRT2 degradation at 10 uM by immunoblot analysis. In kind it is cell-based. The settings on record: TDE = time-dependent effect. The method in brief:
(§2)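 MCF7 cells treated at a fixed concentration (10 or 25 μM) and harvested at several incubation times; SIRT2 level read by immunoblot.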

Assay [5] has the same target. The experiment in a line: Protac activity at CRBN/SIRT2 in human MCF7 cells assessed as SIRT2 degradation at 25 uM by immunoblot analysis. It counts as cell-based. In short, it runs like this: as §2
Assay [6] shares this target. Description: Protac activity at CRBN/SIRT2 in human MCF7 cells assessed as inhibition of SIRT2 deacetylation by measuring increase in acetylated-alpha tubulin level at 5 uM measured after 12 hrs by DAPI staining based immunofluorescence microscopic analysis. In kind it is cell-based. In short, it runs like this: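 MCF7 cells treated for 12 h with 5 or 10 μM, DMSO as control. Acetyl-α-tubulin (K40) was imaged by immunofluorescence, and fluorescence intensity was quantified and normalized to vehicle.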

Assay [7] has as its target T4, NAD-dependent protein deacetylase sirtuin-1 (Homo sapiens, UniProt Q96EB6).
T4 sequence (Q96EB6 whole entry): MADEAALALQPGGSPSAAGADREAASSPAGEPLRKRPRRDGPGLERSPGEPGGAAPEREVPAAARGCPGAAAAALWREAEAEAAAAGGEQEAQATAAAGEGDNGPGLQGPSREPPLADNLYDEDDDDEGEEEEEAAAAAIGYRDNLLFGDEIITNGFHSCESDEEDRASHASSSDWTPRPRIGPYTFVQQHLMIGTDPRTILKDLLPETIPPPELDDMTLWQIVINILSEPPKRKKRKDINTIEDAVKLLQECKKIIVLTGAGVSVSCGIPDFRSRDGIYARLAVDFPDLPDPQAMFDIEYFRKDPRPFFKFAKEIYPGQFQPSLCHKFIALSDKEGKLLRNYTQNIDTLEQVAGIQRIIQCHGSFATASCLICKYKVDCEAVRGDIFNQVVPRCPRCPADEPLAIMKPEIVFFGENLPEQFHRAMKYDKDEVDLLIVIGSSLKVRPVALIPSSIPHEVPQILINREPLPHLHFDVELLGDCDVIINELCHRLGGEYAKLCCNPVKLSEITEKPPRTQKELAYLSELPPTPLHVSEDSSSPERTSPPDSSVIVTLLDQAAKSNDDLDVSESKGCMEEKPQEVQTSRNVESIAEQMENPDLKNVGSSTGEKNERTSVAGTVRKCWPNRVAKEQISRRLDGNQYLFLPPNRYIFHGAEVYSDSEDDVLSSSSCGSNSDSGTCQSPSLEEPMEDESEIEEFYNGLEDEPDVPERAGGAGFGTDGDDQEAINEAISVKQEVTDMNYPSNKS
The experiment in a line: Inhibition of human SIRT1 deacetylation activity using H3K9Ac as substrate preincubated for 15 mins in presence of NAD+ followed by substrate addition by HPLC analysis. The method in brief: (§3)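 In vitro sirtuin reaction mixture with compound at a range of concentrations. Compound was preincubated with NAD+ and the enzyme before the substrate peptide was added. IC50 taken from the concentration series.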

For assay [8], the target named is T2, Protein cereblon/NAD-dependent protein deacetylase sirtuin-1 (Homo sapiens). The experiment in a line: Protac activity at CRBN/SIRT1 in human HEK293T cells assessed as abundance ratio at 5 uM incubated for 16 hrs by TMT global proteomics assay relative to DMSO. It counts as cell-based. The settings on record: HEK-293T. The method in brief:
(§4)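 HEK 293T cells given 5 μM compound for 16 h. Global proteomics used Tandem Mass Tag labelling, and each sirtuin's abundance is given as a ratio of treated to DMSO-treated cells.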

The subject of the next assay is MDA-MB-231. Description: Cytotoxicity against human MDA-MB-231 cells assessed as reduction in cell viability at 1 uM after 72 hrs. In kind it is functional, cell-based.
Assay [9] deals with T1, Protein cereblon/NAD-dependent protein deacetylase sirtuin-2 (Homo sapiens). The experiment in a line: Protac activity at CRBN/SIRT2 in human MCF7 cells assessed as SIRT2 degradation at 5 uM preincubated with proteasome inhibitior MG132 for 2 hrs followed by compound addition measured after 16 hrs by immunoblot analysis. In kind it is cell-based. In short, it runs like this:
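Proteasome dependence: MCF7 cells pretreated 2 h with 5 μM MG132, then cotreated with 5 μM compound plus 5 μM MG132 for 16 h more; SIRT2 detected by immunoblot.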

The target is the same in assay [10]. The experiment in a line: Protac activity at CRBN/SIRT2 in human MCF7 cells assessed as SIRT2 degradation at 0.5 uM after 48 hrs by immunoblot analysis. In kind it is cell-based. The method in brief:
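MCF7 cells given a range of concentrations below and above 5 μM (0.5 to 50 μM) for 48 h; SIRT2 measured by immunoblot against vehicle-treated cells.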

Assay [11] addresses NAD-dependent protein deacylase sirtuin-6 (Homo sapiens, UniProt Q8N6T7). Description: Inhibition of human SIRT6 deacetylation activity using H3K9Ac as substrate preincubated for 15 mins in presence of NAD+ followed by substrate addition by HPLC analysis. In short, it runs like this: as §3
Assay [12] deals with NAD-dependent protein deacylase sirtuin-5, mitochondrial (Homo sapiens, UniProt Q9NXA8). Description: Inhibition of human SIRT5 deacetylation activity using H3K9Ac as substrate preincubated for 15 mins in presence of NAD+ followed by substrate addition by HPLC analysis. In short, it runs like this: as §3
Assay [13] has as its target T1, Protein cereblon/NAD-dependent protein deacetylase sirtuin-2 (Homo sapiens). The experiment in a line: Protac activity at CRBN/SIRT2 in human MCF7 cells assessed as SIRT2 degradation at 5 to 10 uM after 48 hrs by immunoblot analysis. It counts as cell-based. The settings on record: dose microM 5-10, time 48.0 hrs. In short, it runs like this: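 Cells exposed to compound at the indicated concentrations for 48 h. SIRT1, SIRT2 and SIRT3 levels were read by immunoblot.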

The target in assay [14] is T3, Protein cereblon/NAD-dependent protein deacetylase sirtuin-3, mitochondrial (Homo sapiens). Description: Protac activity at CRBN/SIRT3 in human HEK293T cells assessed as abundance ratio at 5 uM incubated for 16 hrs by TMT global proteomics assay relative to DMSO. The following applies: HEK-293T. It counts as cell-based. In short, it runs like this:
as §4

Assay [15] has as its target T1, Protein cereblon/NAD-dependent protein deacetylase sirtuin-2 (Homo sapiens). Description: Protac activity at CRBN/SIRT2 in human HEK293T cells stably expressing flag-tagged K-Ras4a-G12V assessed as inhibition of SIRT2 defatty-acylation at 1 uM incubated for 48 hrs by immunoblot analysis. It counts as cell-based. The following applies: HEK-293T. In short, it runs like this:
as §1

T1 sequence (Q8IXJ6 whole entry, looked up): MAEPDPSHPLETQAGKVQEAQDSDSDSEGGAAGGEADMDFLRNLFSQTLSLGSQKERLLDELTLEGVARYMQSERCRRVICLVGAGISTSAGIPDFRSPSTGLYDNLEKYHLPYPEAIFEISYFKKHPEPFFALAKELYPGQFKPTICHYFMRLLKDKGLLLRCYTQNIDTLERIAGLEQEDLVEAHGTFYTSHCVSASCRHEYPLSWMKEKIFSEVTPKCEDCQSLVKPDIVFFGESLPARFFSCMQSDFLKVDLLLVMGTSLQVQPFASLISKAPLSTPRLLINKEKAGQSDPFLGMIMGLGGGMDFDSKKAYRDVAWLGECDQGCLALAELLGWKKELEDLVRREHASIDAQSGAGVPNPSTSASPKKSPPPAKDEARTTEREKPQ
T1 sequence (Q96SW2 whole entry, looked up): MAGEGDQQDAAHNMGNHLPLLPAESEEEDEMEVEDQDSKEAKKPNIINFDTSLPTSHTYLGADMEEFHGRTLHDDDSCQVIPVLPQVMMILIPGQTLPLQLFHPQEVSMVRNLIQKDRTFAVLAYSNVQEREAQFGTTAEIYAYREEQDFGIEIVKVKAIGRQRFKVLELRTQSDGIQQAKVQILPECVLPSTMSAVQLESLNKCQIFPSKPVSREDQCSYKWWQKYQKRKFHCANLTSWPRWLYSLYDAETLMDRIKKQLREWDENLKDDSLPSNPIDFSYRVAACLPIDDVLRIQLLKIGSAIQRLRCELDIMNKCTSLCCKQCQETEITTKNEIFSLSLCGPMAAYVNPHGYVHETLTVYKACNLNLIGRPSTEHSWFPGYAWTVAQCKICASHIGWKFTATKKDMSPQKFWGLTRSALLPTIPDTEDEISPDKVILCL
T3 sequence (Q96SW2 whole entry, looked up): as above
T3 sequence (Q9NTG7 whole entry, looked up): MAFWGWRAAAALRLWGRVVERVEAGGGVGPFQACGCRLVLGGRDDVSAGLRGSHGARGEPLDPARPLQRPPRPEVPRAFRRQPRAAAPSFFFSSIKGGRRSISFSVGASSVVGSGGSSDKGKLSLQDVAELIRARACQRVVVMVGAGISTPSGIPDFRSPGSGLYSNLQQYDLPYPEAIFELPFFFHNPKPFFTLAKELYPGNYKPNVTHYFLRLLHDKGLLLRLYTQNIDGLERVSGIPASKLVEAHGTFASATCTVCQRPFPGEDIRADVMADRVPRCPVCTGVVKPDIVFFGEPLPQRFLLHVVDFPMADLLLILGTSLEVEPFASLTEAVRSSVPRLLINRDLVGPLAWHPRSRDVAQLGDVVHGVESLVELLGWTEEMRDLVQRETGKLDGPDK
T2 sequence (Q96SW2 whole entry, looked up, one chain of several): as the sequence (Q96SW2 whole entry, looked up) above
Chain of NAD-dependent protein deacylase sirtuin-5, mitochondrial (Q9NXA8 whole entry): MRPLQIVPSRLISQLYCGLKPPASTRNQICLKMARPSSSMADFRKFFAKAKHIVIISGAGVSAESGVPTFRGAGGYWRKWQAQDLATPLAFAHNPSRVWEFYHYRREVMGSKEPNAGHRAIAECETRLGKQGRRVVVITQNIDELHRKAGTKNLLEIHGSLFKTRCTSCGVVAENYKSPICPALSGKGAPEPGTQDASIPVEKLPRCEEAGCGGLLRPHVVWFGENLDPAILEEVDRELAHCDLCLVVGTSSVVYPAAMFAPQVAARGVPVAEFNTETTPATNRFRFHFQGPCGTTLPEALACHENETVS
Chain of NAD-dependent protein deacylase sirtuin-6 (Q8N6T7 whole entry): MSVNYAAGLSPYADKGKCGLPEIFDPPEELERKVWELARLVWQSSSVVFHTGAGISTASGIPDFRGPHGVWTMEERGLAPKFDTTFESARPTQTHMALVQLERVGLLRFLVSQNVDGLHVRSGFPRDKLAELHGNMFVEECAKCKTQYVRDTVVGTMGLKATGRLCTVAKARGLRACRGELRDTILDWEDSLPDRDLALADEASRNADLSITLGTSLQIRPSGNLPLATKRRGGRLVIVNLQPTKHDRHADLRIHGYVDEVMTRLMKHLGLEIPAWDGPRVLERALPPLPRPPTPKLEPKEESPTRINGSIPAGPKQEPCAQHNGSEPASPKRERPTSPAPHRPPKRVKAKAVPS

In the case of `CCCCCCCCCCCCCC(=S)NCCCC[C@H](NC(=O)CCOCCOCCOCCOCCNc1cccc2c1C(=O)N(C1CCC(=O)NC1=O)C2=O)C(=O)Nc1ccccc1` (stereo partly specified), the outcome in assay [1], in assay [6], in assay [10], in assay [13] and in assay [15] was Active. Further, the outcome (in [2]; in assay [3]; in [5]; in [8]; in the assay on MDA-MB-231; in assay [9]) was inactive. Moreover, in assay [14], the outcome was inactive. The Activity result in [4] was “Tde”. The pIC50 in assay [7] is 4.39; in assay [11], less than 4.08; in [12], less than 4.08.
